pIC50: −log10 of the molar value. Values after ≈ are worked out from the molar mass of the structure shown.
Legend:
[1] = system: Mycobacterium tuberculosis; assay: Antimycobacterial activity against Mycobacterium tuberculosis H37Rv; type: functional
Summary of the method: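 Drug-sensitive M. tuberculosis H37Rv grown in a glycerol-containing medium; MIC99 is the minimum concentration that inhibits growth of 99% of the bacterial population.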

[2] = system: CHO-K1; assay: Cytotoxicity against CHOK1 cells assessed as reduction in cell viability; type: cell-based; details: Cricetulus griseus

CC(=O)O[C@H]1C[C@@]2(C)[C@@H](C[C@@H](O)[C@H]3[C@@]4(C)CC[C@@H](O)[C@@H](C)[C@@H]4CC[C@@]32C)/C1=C(\CCC=C(C)C)C(=O)NS(C)(=O)=O
MIC99 [1]: 80 µM (≈ 47.5 µg/mL) | pIC50 [2]: < 3.77

CCS(=O)(=O)NNC(=O)/C(CCC=C(C)C)=C1\[C@@H](OC(C)=O)C[C@@]2(C)[C@H]1C[C@@H](O)[C@H]1[C@@]3(C)CC[C@@H](O)[C@@H](C)[C@@H]3CC[C@@]12C
MIC99 [1]: 40 µM (≈ 24.9 µg/mL) | pIC50 [2]: 4.11

CC(=O)O[C@H]1C[C@@]2(C)[C@@H](C[C@@H](O)[C@H]3[C@@]4(C)CC[C@@H](O)[C@@H](C)[C@@H]4CC[C@@]32C)/C1=C(\CCC=C(C)C)C(=O)NNC(=O)c1cccs1
MIC99 [1]: 40 µM (≈ 25.6 µg/mL) | pIC50 [2]: 4.10

CC(=O)O[C@H]1C[C@@]2(C)[C@@H](C[C@@H](O)[C@H]3[C@@]4(C)CC[C@@H](O)[C@@H](C)[C@@H]4CC[C@@]32C)/C1=C(\CCC=C(C)C)C(=O)NS(=O)(=O)c1ccccc1
MIC99 [1]: > 125 µM | pIC50 [2]: 4.02

CC(=O)O[C@H]1C[C@@]2(C)[C@@H](C[C@@H](O)[C@H]3[C@@]4(C)CC[C@@H](O)[C@@H](C)[C@@H]4CC[C@@]32C)/C1=C(\CCC=C(C)C)C(=O)Nc1nn[nH]n1
MIC99 [1]: 40 µM (≈ 23.4 µg/mL) | pIC50 [2]: < 3.77

CC(=O)O[C@H]1C[C@@]2(C)[C@@H](C[C@@H](O)[C@H]3[C@@]4(C)CC[C@@H](O)[C@@H](C)[C@@H]4CC[C@@]32C)/C1=C(\CCC=C(C)C)C(=O)NC#N
MIC99 [1]: 40 µM (≈ 21.6 µg/mL) | pIC50 [2]: < 3.73

CC(=O)O[C@H]1C[C@@]2(C)[C@@H](C[C@@H](O)[C@H]3[C@@]4(C)CC[C@@H](O)[C@@H](C)[C@@H]4CC[C@@]32C)/C1=C(\CCC=C(C)C)C(N)=O
MIC99 [1]: > 125 µM | pIC50 [2]: 3.95

CC(=O)O[C@H]1C[C@@]2(C)[C@@H](C[C@@H](O)[C@H]3[C@@]4(C)CC[C@@H](O)[C@@H](C)[C@@H]4CC[C@@]32C)/C1=C(\CCC=C(C)C)C(=O)NS(=O)(=O)c1ccc(F)c(F)c1
MIC99 [1]: 20 µM (≈ 13.8 µg/mL) | pIC50 [2]: 4.09

CC(=O)O[C@H]1C[C@@]2(C)[C@@H](C[C@@H](O)[C@H]3[C@@]4(C)CC[C@@H](O)[C@@H](C)[C@@H]4CC[C@@]32C)/C1=C(\CCC=C(C)C)C(=O)NN
MIC99 [1]: 40 µM (≈ 21.2 µg/mL) | pIC50 [2]: 3.95

CCCCCCCCCCCCCCNC(=O)/C(CCC=C(C)C)=C1\[C@@H](OC(C)=O)C[C@@]2(C)[C@H]1C[C@@H](O)[C@H]1[C@@]3(C)CC[C@@H](O)[C@@H](C)[C@@H]3CC[C@@]12C
MIC99 [1]: > 125 µM | pIC50 [2]: < 3.85

CCCCCCCCCCCCCCCCNC(=O)/C(CCC=C(C)C)=C1\[C@@H](OC(C)=O)C[C@@]2(C)[C@H]1C[C@@H](O)[C@H]1[C@@]3(C)CC[C@@H](O)[C@@H](C)[C@@H]3CC[C@@]12C
MIC99 [1]: > 125 µM | pIC50 [2]: < 3.87

CCCCCCCCCCCCNC(=O)/C(CCC=C(C)C)=C1\[C@@H](OC(C)=O)C[C@@]2(C)[C@H]1C[C@@H](O)[C@H]1[C@@]3(C)CC[C@@H](O)[C@@H](C)[C@@H]3CC[C@@]12C
MIC99 [1]: > 125 µM | pIC50 [2]: < 3.84

CCCCCCCCCC(=O)O[C@@H]1CC[C@@]2(C)[C@@H](CC[C@@]3(C)[C@H]2[C@H](O)C[C@H]2/C(=C(\CCC=C(C)C)C(=O)O)[C@@H](OC(C)=O)C[C@@]23C)[C@@H]1C
MIC99 [1]: > 125 µM

CC(=O)O[C@H]1C[C@@]2(C)[C@@H](C[C@@H](O)[C@H]3[C@@]4(C)CC[C@@H](OC(=O)c5ccc([N+](=O)[O-])cc5)[C@@H](C)[C@@H]4CC[C@@]32C)/C1=C(\CCC=C(C)C)C(=O)O
MIC99 [1]: > 125 µM

CC(=O)O[C@H]1C[C@@]2(C)[C@@H](C[C@@H](O)[C@H]3[C@@]4(C)CC[C@@H](O)[C@@H](C)[C@@H]4CC[C@@]32C)/C1=C(\CCC=C(C)C)C(=O)N/N=C/c1ccncc1
MIC99 [1]: 20 µM (≈ 12.4 µg/mL)

CC(=O)O[C@H]1C[C@@]2(C)[C@@H](C[C@@H](O)[C@H]3[C@@]4(C)CC[C@@H](OC(=O)c5ccc(C(F)(F)F)cc5)[C@@H](C)[C@@H]4CC[C@@]32C)/C1=C(\CCC=C(C)C)C(=O)O
MIC99 [1]: > 125 µM

CC(=O)O[C@H]1C[C@@]2(C)[C@@H](C[C@@H](O)[C@H]3[C@@]4(C)CC[C@@H](O)[C@@H](C)[C@@H]4CC[C@@]32C)/C1=C(\CCC=C(C)C)C(=O)NCCN1CCOCC1
MIC99 [1]: > 125 µM

CCC(=O)O[C@@H]1CC[C@@]2(C)[C@@H](CC[C@@]3(C)[C@H]2[C@H](O)C[C@H]2/C(=C(\CCC=C(C)C)C(=O)NN)[C@@H](OC(C)=O)C[C@@]23C)[C@@H]1C
MIC99 [1]: 15.6 µM (≈ 9.15 µg/mL)

CC(=O)O[C@H]1C[C@@]2(C)[C@@H](C[C@@H](O)[C@H]3[C@@]4(C)CCC(=O)[C@@H](C)[C@@H]4CC[C@@]32C)/C1=C(\CCC=C(C)C)C(=O)NNS(C)(=O)=O
MIC99 [1]: 62.5 µM (≈ 37.9 µg/mL)

CCCCC(=O)O[C@@H]1CC[C@@]2(C)[C@@H](CC[C@@]3(C)[C@H]2[C@H](O)C[C@H]2/C(=C(\CCC=C(C)C)C(=O)NN)[C@@H](OC(C)=O)C[C@@]23C)[C@@H]1C
MIC99 [1]: 62.5 µM (≈ 38.4 µg/mL)

CCCCC(=O)O[C@@H]1CC[C@@]2(C)[C@@H](CC[C@@]3(C)[C@H]2[C@H](O)C[C@H]2/C(=C(\CCC=C(C)C)C(=O)NNS(C)(=O)=O)[C@@H](OC(C)=O)C[C@@]23C)[C@@H]1C
MIC99 [1]: 62.5 µM (≈ 43.3 µg/mL)

CC(=O)O[C@H]1C[C@@]2(C)[C@@H](C[C@@H](O)[C@H]3[C@@]4(C)CC[C@@H](OC(=O)c5ccncc5)[C@@H](C)[C@@H]4CC[C@@]32C)/C1=C(\CCC=C(C)C)C(=O)O
MIC99 [1]: 31.3 µM (≈ 19.5 µg/mL)

CC(=O)O[C@H]1C[C@@]2(C)[C@@H](C[C@@H](O)[C@H]3[C@@]4(C)CC[C@@H](OC(=O)c5ccc(F)cc5)[C@@H](C)[C@@H]4CC[C@@]32C)/C1=C(\CCC=C(C)C)C(=O)O
MIC99 [1]: > 125 µM

CO/N=C1\CC[C@@]2(C)[C@@H](CC[C@@]3(C)[C@H]2[C@H](O)C[C@H]2/C(=C(\CCC=C(C)C)C(=O)O)[C@@H](OC(C)=O)C[C@@]23C)[C@@H]1C
MIC99 [1]: 20 µM (≈ 10.9 µg/mL)

CC(=O)O[C@H]1C[C@@]2(C)[C@@H](C[C@@H](O)[C@H]3[C@@]4(C)CC[C@@H](O)[C@@H](C)[C@@H]4CC[C@@]32C)/C1=C(\CCC=O)C(=O)O
MIC99 [1]: 40 µM (≈ 19.6 µg/mL)

CC(=O)O[C@H]1C[C@@]2(C)[C@@H](CC(=O)[C@H]3[C@@]4(C)CCC(=O)[C@@H](C)[C@@H]4CC[C@@]32C)/C1=C(\CCC=C(C)C)C(=O)O
MIC99 [1]: 11.9 µM (≈ 6.1 µg/mL)

CC(=O)O[C@H]1C[C@@]2(C)[C@@H](C[C@@H](O)[C@H]3[C@@]4(C)CC[C@@H](OC(=O)c5ccc(C)cc5)[C@@H](C)[C@@H]4CC[C@@]32C)/C1=C(\CCC=C(C)C)C(=O)O
MIC99 [1]: 31.3 µM (≈ 19.9 µg/mL)

CC(=O)O[C@H]1C[C@@]2(C)[C@@H](C[C@@H](O)[C@H]3[C@@]4(C)CC[C@@H](O)[C@@H](C)[C@@H]4CC[C@@]32C)/C1=C(\CCC=C(C)C)C(=O)N1CC(O)C1
MIC99 [1]: 40 µM (≈ 22.9 µg/mL)

CC(=O)O[C@H]1C[C@@]2(C)[C@@H](C[C@@H](O)[C@H]3[C@@]4(C)CC[C@@H](O)[C@@H](C)[C@@H]4CC[C@@]32C)/C1=C(\CCC=C(C)C)C(=O)N1CCC(O)CC1
MIC99 [1]: 40 µM (≈ 24 µg/mL)

CC(=O)O[C@H]1C[C@@]2(C)[C@@H](C[C@@H](O)[C@H]3[C@@]4(C)CC[C@@H](O)[C@@H](C)[C@@H]4CC[C@@]32C)C1=O
MIC99 [1]: > 125 µM

CC(=O)O[C@H]1C[C@@]2(C)[C@@H](C[C@@H](O)[C@H]3[C@@]4(C)CC[C@@H](O)[C@@H](C)[C@@H]4CC[C@@]32C)/C1=C(\CCC=C(C)C)C(=O)N/N=C/c1cccnc1
MIC99 [1]: 20 µM (≈ 12.4 µg/mL)

CC(=O)O[C@H]1C[C@@]2(C)[C@@H](C[C@@H](OC(C)=O)[C@H]3[C@@]4(C)CC[C@@H](OC(C)=O)[C@@H](C)[C@@H]4CC[C@@]32C)/C1=C(\CCC=C(C)C)C(=O)O
MIC99 [1]: 52.5 µM (≈ 31.5 µg/mL)

CC(=O)O[C@H]1C[C@@]2(C)[C@@H](C[C@@H](O)[C@H]3[C@@]4(C)CC[C@@H](O)[C@@H](C)[C@@H]4CC[C@@]32C)/C1=C(\CCC=C(C)C)C(=O)NCCO
MIC99 [1]: > 125 µM

CC(=O)O[C@H]1C[C@@]2(C)[C@@H](C[C@@H](O)[C@H]3[C@@]4(C)CC[C@@H](O)[C@@H](C)[C@@H]4CC[C@@]32C)/C1=C(\CCC=C(C)C)C(=O)NS(=O)(=O)c1ccc(C#N)cc1
MIC99 [1]: 125 µM (≈ 85.1 µg/mL)

CC(=O)O[C@H]1C[C@@]2(C)[C@@H](C[C@@H](O)[C@H]3[C@@]4(C)CC[C@@H](OC(=O)c5ccc(S(C)(=O)=O)cc5)[C@@H](C)[C@@H]4CC[C@@]32C)/C1=C(\CCC=C(C)C)C(=O)O
MIC99 [1]: 31.3 µM (≈ 21.9 µg/mL)

CC(=O)O[C@H]1C[C@@]2(C)[C@@H](C[C@@H](O)[C@H]3[C@@]4(C)CC[C@@H](OC(=O)c5ccc(Br)cc5)[C@@H](C)[C@@H]4CC[C@@]32C)/C1=C(\CCC=C(C)C)C(=O)O
MIC99 [1]: > 125 µM

CC(=O)O[C@H]1C[C@@]2(C)[C@@H](C[C@@H](O)[C@H]3[C@@]4(C)CC[C@@H](O)[C@@H](C)[C@@H]4CC[C@@]32C)/C1=C(\CCC=C(C)C)C(=O)NNS(C)(=O)=O
MIC99 [1]: 10 µM (≈ 6.09 µg/mL) | pIC50 [2]: 4.04

CC(=O)O[C@H]1C[C@@]2(C)[C@@H](C[C@@H](O)[C@H]3[C@@]4(C)CC/C(=N\OCc5ccccc5)[C@@H](C)[C@@H]4CC[C@@]32C)/C1=C(\CCC=C(C)C)C(=O)O
MIC99 [1]: 40 µM (≈ 24.8 µg/mL)

COc1ccc(S(=O)(=O)NC(=O)/C(CCC=C(C)C)=C2\[C@@H](OC(C)=O)C[C@@]3(C)[C@H]2C[C@@H](O)[C@H]2[C@@]4(C)CC[C@@H](O)[C@@H](C)[C@@H]4CC[C@@]23C)cc1
MIC99 [1]: 31.3 µM (≈ 21.5 µg/mL)

CCC(=O)O[C@@H]1CC[C@@]2(C)[C@@H](CC[C@@]3(C)[C@H]2[C@H](O)C[C@H]2/C(=C(\CCC=C(C)C)C(=O)NNS(C)(=O)=O)[C@@H](OC(C)=O)C[C@@]23C)[C@@H]1C
MIC99 [1]: 7.81 µM (≈ 5.19 µg/mL)

CC[C@H]1CN2CCc3cc(OC)c(OC)cc3[C@@H]2C[C@@H]1C[C@H]1NCCc2cc(OC)c(OC)cc21 [EMETINE]
pIC50 [2]: 6.40

CO[C@H]1/C=C/O[C@@]2(C)Oc3c(C)c(O)c4c(O)c(c(/C=N/N5CCN(C)CC5)c(O)c4c3C2=O)NC(=O)/C(C)=C\C=C\[C@H](C)[C@H](O)[C@@H](C)[C@@H](O)[C@@H](C)[C@H](OC(C)=O)[C@@H]1C [RIFAMPIN]
MIC99 [1]: 0.005 µM (≈ 0.00411 µg/mL)
